Laboratory results as given in ChEMBL document CHEMBL2331542, “Synthesis and in vitro antibacterial activity of quinolone/naphthyridone derivatives containing 3-alkoxyimino-4-(methyl)aminopiperidine scaffolds” (2013).
In brackets after ≈: the same amount, converted by molar mass.

Assays:
Type in all cases: functional
[1] = tested on: Escherichia coli; assay: Antibacterial activity against extended-spectrum beta-lactamase-producing Escherichia coli isolate 12-4
Method in brief: (§1)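 MIC determined in vitro by a standard technique and defined as the lowest compound concentration giving complete inhibition of bacterial growth. The Gram-positive and Gram-negative panels were tested alongside gemifloxacin, levofloxacin and ciprofloxacin reference drugs.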

[2] = tested on: Escherichia coli; assay: Antibacterial activity against extended-spectrum beta-lactamase-producing Escherichia coli isolate 12-2; method in brief: as §1
[3] = tested on: Escherichia coli; assay: Antibacterial activity against extended-spectrum beta-lactamase-producing Escherichia coli isolate 12-1; method in brief: as §1
[4] = tested on: Escherichia coli; assay: Antibacterial activity against Escherichia coli isolate 12-5; method in brief: as §1
[5] = tested on: Escherichia coli; assay: Antibacterial activity against Escherichia coli isolate 12-4; method in brief: as §1
[6] = tested on: Escherichia coli; assay: Antibacterial activity against Escherichia coli isolate 12-1; method in brief: as §1
[7] = tested on: Escherichia coli; assay: Antibacterial activity against Escherichia coli ATCC 25922; method in brief: as §1
[8] = tested on: Streptococcus pneumoniae; assay: Antibacterial activity against Streptococcus pneumoniae isolate 12-5; method in brief: as §1
[9] = tested on: Streptococcus pneumoniae; assay: Antibacterial activity against Streptococcus pneumoniae isolate 12-2; method in brief: as §1
[10] = tested on: Staphylococcus epidermidis; assay: Antibacterial activity against methicillin-resistant Staphylococcus epidermidis isolate 12-35
Method in brief: (§2)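 MIC determined in vitro by standard techniques, defined as the lowest compound concentration giving complete inhibition of bacterial growth. Gemifloxacin, levofloxacin and ciprofloxacin were tested alongside as reference drugs.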

[11] = tested on: Staphylococcus epidermidis; assay: Antibacterial activity against methicillin-resistant Staphylococcus epidermidis isolate 12-33; method in brief: as §2
[12] = tested on: Staphylococcus epidermidis; assay: Antibacterial activity against methicillin-resistant Staphylococcus epidermidis isolate 12-5; method in brief: as §2
[13] = tested on: Staphylococcus epidermidis; assay: Antibacterial activity against methicillin-sensitive Staphylococcus epidermidis isolate 12-3; method in brief: as §1
[14] = tested on: Staphylococcus epidermidis; assay: Antibacterial activity against methicillin-sensitive Staphylococcus epidermidis isolate 12-2; method in brief: as §1
[15] = tested on: Staphylococcus epidermidis; assay: Antibacterial activity against methicillin-sensitive Staphylococcus epidermidis isolate 12-1; method in brief: as §1
[16] = tested on: Staphylococcus aureus; assay: Antibacterial activity against methicillin-resistant Staphylococcus aureus isolate 12-15; method in brief: as §2
[17] = tested on: Staphylococcus aureus; assay: Antibacterial activity against methicillin-resistant Staphylococcus aureus isolate 12-13; method in brief: as §2
[18] = tested on: Staphylococcus aureus; assay: Antibacterial activity against methicillin-resistant Staphylococcus aureus isolate 12-3; method in brief: as §2
[19] = tested on: Staphylococcus aureus; assay: Antibacterial activity against methicillin-sensitive Staphylococcus aureus isolate 12-10; method in brief: as §1
[20] = tested on: Staphylococcus aureus; assay: Antibacterial activity against methicillin-sensitive Staphylococcus aureus isolate 12-7; method in brief: as §1
[21] = tested on: Staphylococcus aureus; assay: Antibacterial activity against methicillin-sensitive Staphylococcus aureus isolate 12-6; method in brief: as §1
[22] = tested on: Staphylococcus aureus; assay: Antibacterial activity against Staphylococcus aureus […]; method in brief: as §1
[23] = tested on: Pseudomonas aeruginosa; assay: Antibacterial activity against Pseudomonas aeruginosa isolate 12-2; method in brief: as §1
[24] = tested on: Pseudomonas aeruginosa; assay: Antibacterial activity against Pseudomonas aeruginosa isolate 12-1; method in brief: as §1
[25] = tested on: Pseudomonas aeruginosa; assay: Antibacterial activity against Pseudomonas aeruginosa ATCC 27853; method in brief: as §1
[26] = tested on: Klebsiella pneumoniae; assay: Antibacterial activity against extended-spectrum beta-lactamase-producing Klebsiella pneumoniae isolate 12-4; method in brief: as §1
[27] = tested on: Klebsiella pneumoniae; assay: Antibacterial activity against extended-spectrum beta-lactamase-producing Klebsiella pneumoniae isolate 12-2; method in brief: as §1
[28] = tested on: Klebsiella pneumoniae; assay: Antibacterial activity against extended-spectrum beta-lactamase-producing Klebsiella pneumoniae isolate 12-1; method in brief: as §1
[29] = tested on: Klebsiella pneumoniae; assay: Antibacterial activity against Klebsiella pneumoniae isolate 12-4; method in brief: as §1
[30] = tested on: Klebsiella pneumoniae; assay: Antibacterial activity against Klebsiella pneumoniae isolate 12-2; method in brief: as §1
[31] = tested on: Klebsiella pneumoniae; assay: Antibacterial activity against Klebsiella pneumoniae isolate 12-1; method in brief: as §1

Row | Compound | MIC [2] [µg/mL] | MIC [3] [µg/mL] | MIC [4] [µg/mL] | MIC [5] [µg/mL] | MIC [8] [µg/mL] | MIC [10] [µg/mL] | MIC [11] [µg/mL] | MIC [12] [µg/mL] | MIC [13] [µg/mL] | MIC [14] [µg/mL] | MIC [15] [µg/mL] | MIC [19] [µg/mL] | MIC [20] [µg/mL] | MIC [22] [µg/mL] | MIC [23] [µg/mL] | MIC [26] [µg/mL] | MIC [27] [µg/mL] | MIC [29] [µg/mL] | MIC [30] [µg/mL] | MIC [31] [µg/mL] | further results
1 | CCO/N=C1\CN(c2c(F)cc3c(=O)c(C(=O)O)cn4c3c2OC[C@@H]4C)CCC1NC (some centres undefined) | > 128 | > 128 | > 128 | > 128 | 8 (≈ 18.5 µM) | 0.5 (≈ 1.16 µM) | 8 (≈ 18.5 µM) | 0.5 (≈ 1.16 µM) | 0.5 (≈ 1.16 µM) | 2 (≈ 4.62 µM) | 0.5 (≈ 1.16 µM) | > 128 | 128 (≈ 296 µM) | 0.5 (≈ 1.16 µM) | 8 (≈ 18.5 µM) | > 128 | 32 (≈ 74 µM) | 1 (≈ 2.31 µM) | 1 (≈ 2.31 µM) | 2 (≈ 4.62 µM) | MIC [1]: 64 µg/mL (≈ 148 µM); MIC [6]: 4 µg/mL (≈ 9.25 µM); MIC [7]: 16 µg/mL (≈ 37 µM); MIC [9]: 1 µg/mL (≈ 2.31 µM); MIC [16]: 1 µg/mL (≈ 2.31 µM); MIC [17]: 1 µg/mL (≈ 2.31 µM); MIC [18]: 1 µg/mL (≈ 2.31 µM); MIC [21]: 1 µg/mL (≈ 2.31 µM); MIC [24]: 16 µg/mL (≈ 37 µM); MIC [25]: 32 µg/mL (≈ 74 µM); MIC [28]: 8 µg/mL (≈ 18.5 µM)
2 | O=C1NC2CCN(c3nc4c(cc3F)c(=O)c(C(=O)O)cn4C3CC3)CC2O1 (centres undefined) | > 128 | > 128 | > 128 | > 128 | 0.5 (≈ 1.29 µM) | 0.5 (≈ 1.29 µM) | 1 (≈ 2.57 µM) | 0.5 (≈ 1.29 µM) | 1 (≈ 2.57 µM) | 2 (≈ 5.15 µM) | 1 (≈ 2.57 µM) | 0.5 (≈ 1.29 µM) | 128 (≈ 330 µM) | 1 (≈ 2.57 µM) | 16 (≈ 41.2 µM) | 128 (≈ 330 µM) | > 128 | 32 (≈ 82.4 µM) | 2 (≈ 5.15 µM) | 2 (≈ 5.15 µM) | MIC [1]: 64 µg/mL (≈ 165 µM); MIC [6]: 16 µg/mL (≈ 41.2 µM); MIC [7]: 1 µg/mL (≈ 2.57 µM); MIC [9]: 2 µg/mL (≈ 5.15 µM); MIC [16]: 2 µg/mL (≈ 5.15 µM); MIC [17]: 2 µg/mL (≈ 5.15 µM); MIC [18]: 2 µg/mL (≈ 5.15 µM); MIC [21]: 1 µg/mL (≈ 2.57 µM); MIC [24]: 16 µg/mL (≈ 41.2 µM); MIC [25]: 8 µg/mL (≈ 20.6 µM); MIC [28]: 128 µg/mL (≈ 330 µM)
3 | CO/N=C1\CN(c2nc3c(cc2F)c(=O)c(C(=O)O)cn3C2CC2)CCC1N (centres undefined) | 64 (≈ 164 µM) | > 128 | > 128 | > 128 | 4 (≈ 10.3 µM) | 2 (≈ 5.14 µM) | 4 (≈ 10.3 µM) | 2 (≈ 5.14 µM) | 0.5 (≈ 1.28 µM) | 2 (≈ 5.14 µM) | 0.5 (≈ 1.28 µM) | 2 (≈ 5.14 µM) | 32 (≈ 82.2 µM) | 0.25 (≈ 0.642 µM) | 8 (≈ 20.5 µM) | > 128 | 8 (≈ 20.5 µM) | 0.125 (≈ 0.321 µM) | 0.25 (≈ 0.642 µM) | 0.25 (≈ 0.642 µM) | MIC [1]: 32 µg/mL (≈ 82.2 µM); MIC [6]: 2 µg/mL (≈ 5.14 µM); MIC [7]: 32 µg/mL (≈ 82.2 µM); MIC [9]: 0.25 µg/mL (≈ 0.642 µM); MIC [16]: 0.25 µg/mL (≈ 0.642 µM); MIC [17]: 0.25 µg/mL (≈ 0.642 µM); MIC [18]: 0.25 µg/mL (≈ 0.642 µM); MIC [21]: 0.25 µg/mL (≈ 0.642 µM); MIC [24]: 8 µg/mL (≈ 20.5 µM); MIC [25]: 32 µg/mL (≈ 82.2 µM); MIC [28]: 8 µg/mL (≈ 20.5 µM)
4 | O=C(O)c1cn(C2CC2)c2cc(N3CCNCC3)c(F)cc2c1=O [CIPROFLOXACIN] | – | – | – | – | – | 0.015 (≈ 0.0453 µM) | 0.015 (≈ 0.0453 µM) | 0.015 (≈ 0.0453 µM) | 0.06 (≈ 0.181 µM) | 0.5 (≈ 1.51 µM) | 0.06 (≈ 0.181 µM) | 0.25 (≈ 0.754 µM) | 64 (≈ 193 µM) | 0.25 (≈ 0.754 µM) | 16 (≈ 48.3 µM) | 4 (≈ 12.1 µM) | 4 (≈ 12.1 µM) | 0.125 (≈ 0.377 µM) | 0.125 (≈ 0.377 µM) | 0.03 (≈ 0.0905 µM) | MIC [28]: 2 µg/mL (≈ 6.04 µM)
5 | C[C@H]1COc2c(N3CCN(C)CC3)c(F)cc3c(=O)c(C(=O)O)cn1c23.C[C@H]1COc2c(N3CCN(C)CC3)c(F)cc3c(=O)c(C(=O)O)cn1c23.O [LEVOFLOXACIN] | 16 | 16 | 8 | 8 | 0.125 | 0.125 | 8 | 0.125 | 0.25 | 0.25 | 0.25 | 0.06 | 32 | 0.125 | 16 | 4 | 8 | 0.25 | 0.06 | 0.06 | MIC [9]: 0.125 µg/mL; MIC [16]: 0.125 µg/mL; MIC [17]: 0.125 µg/mL; MIC [18]: 0.125 µg/mL; MIC [21]: 0.125 µg/mL
